{"data": "Assay results gathered from unrelated publications", "note": "Compare with care: the assays were run in different laboratories."}
{"SMILES": "Cc1cc(Nc2ccc(C(=O)N/N=C/c3cc4ccccc4[nH]3)cc2)c2cccc(O)c2n1", "cell line": "SMMC-7721", "test": "cell growth or viability, MTT", "setting": "20 µM", "endpoint": "inhibition", "result": "54.3%"}
{"SMILES": "O=C1CCC(N2Cc3cc(CNC(=O)C(F)(F)c4ccc(Cl)cc4)ccc3C2=O)C(=O)N1 (stereo not shown)", "cell line": "MHHCALL4", "test": "cell growth or viability, ATP luminescence", "endpoint": "EC50", "result": "0.00413 µM"}
{"SMILES": "C/C(=N\\O)c1ccc(-c2ccc(F)cc2)c(Cl)c1O", "cell line": "NCI-H1299", "test": "cell growth or viability, MTT", "setting": "30 µM, 48 h", "endpoint": "viability", "result": "69%"}
{"SMILES": "COc1ccc(-c2ccc(-c3ccc(C(=N)N)nc3)s2)cc1", "cell line": "M14", "test": "cell growth or viability, SRB", "endpoint": "GI50", "result": "1.8 µM"}
{"SMILES": "COc1cc(/C=C/c2cc(/C=C/c3ccncc3)[nH]n2)ccc1O", "cell line": "CHO-K1", "test": "cell growth or viability, MTT", "setting": "72 h", "endpoint": "IC50", "result": "32.2 µM"}
{"SMILES": "Cc1cc(Nc2ccc(C(=O)N/N=C/c3ccncc3)cc2)c2cccc(O)c2n1", "cell line": "SMMC-7721", "test": "cell growth or viability, MTT", "setting": "20 µM", "endpoint": "inhibition", "result": "17.1%"}
{"SMILES": "C=CC(=O)N1CCN(c2nc(=O)n(-c3c(C)ccnc3C(C)C)c3nc(-c4c(O)cccc4F)c(F)cc23)[C@@H](C)C1", "cell line": "NCI-H1437", "test": "cell growth or viability, ATP luminescence", "setting": "5 days", "endpoint": "GI50", "result": "> 10 µM"}
{"SMILES": "O=C(/C=C(O)/C=C/c1ccncc1)/C=C/c1c[nH]c2ccccc12", "cell line": "CHO-K1", "test": "cell growth or viability, SRB", "setting": "72 h", "endpoint": "IC50", "result": "66.3 µM"}
{"SMILES": "COc1ccc(/C=N/NC(=O)c2ccc(Nc3cc(C)nc4c(O)cccc34)cc2)cc1O", "cell line": "SMMC-7721", "test": "cell growth or viability, MTT", "setting": "20 µM", "endpoint": "inhibition", "result": "30.3%"}
{"SMILES": "Clc1ccccc1-c1nc2ccccc2[nH]1", "cell line": "human Rhabdomyosarcoma cell", "test": "cell growth or viability, MTT", "setting": "48 h", "endpoint": "IC50", "result": "42.4 µM"}
{"SMILES": "N[C@@H]1CCCN(c2c(/C=C3\\SC(=O)NC3=O)cccc2-c2ccccc2)C1", "cell line": "U-266", "test": "cell growth or viability, thymidine uptake", "endpoint": "GI50", "result": "4.27 µM"}
{"SMILES": "Clc1ccc(-c2nc3ccccc3[nH]2)c(Cl)c1", "cell line": "human Rhabdomyosarcoma cell", "test": "cell growth or viability, MTT", "setting": "48 h", "endpoint": "IC50", "result": "35 µM"}
{"SMILES": "COc1cc(Nc2nccc(-c3cnn4nc(OC)ccc34)n2)cc(C(F)(F)F)c1", "cell line": "NCI-H1437", "test": "cell growth or viability, ATP luminescence", "endpoint": "IC50", "result": "0.75 µM"}
{"SMILES": "CS(=O)(=O)CCNCc1ccc(-c2ccc3ncnc(Nc4ccc(OCc5cccc(F)c5)c(Cl)c4)c3c2)o1", "cell line": "NCI-H1299", "test": "cell growth or viability, MTT", "setting": "72 h", "endpoint": "EC50", "result": "41 µM"}
{"SMILES": "CC(=O)c1cccc(N=Nc2c(C(=O)O)cc(O)c(O)c2O)c1", "cell line": "RAW264.7", "test": "IL-6 release, inhibitor, ELISA", "setting": "10 µM, LPS-stimulated", "endpoint": "inhibition", "result": "43%"}
{"SMILES": "CC(=O)c1c(C)c2cnc(Nc3ccc(N4CCNCC4)cn3)nc2n(C2CCCC2)c1=O", "cell line": "HCC70", "test": "cell growth or viability, resazurin", "endpoint": "GI50", "result": "> 5 µM"}
{"SMILES": "Cc1ccc2nc(-c3ccc(Cl)c(Cl)c3)n(Cc3ccccc3)c2c1", "cell line": "human Rhabdomyosarcoma cell", "test": "cell growth or viability, MTT", "endpoint": "IC50", "result": "78.9 µM"}
{"SMILES": "O=C(/C=C(O)/C=C/c1ccc[nH]1)/C=C/c1c[nH]c2ccccc12", "cell line": "CHO-K1", "test": "cell growth or viability, SRB", "setting": "72 h", "endpoint": "IC50", "result": "9.64 µM"}
{"SMILES": "COc1ccc(-c2ccc(/C(C)=N/O)c(O)c2Cl)cc1Cl", "cell line": "NCI-H1299", "test": "cell growth or viability, MTT", "setting": "30 µM, 48 h", "endpoint": "viability", "result": "65%"}
{"SMILES": "C=C(F)C(=O)N1CCN(c2nc(OC[C@@H]3CCCN3C)nc3c2CCN(c2cccc4cccc(Cl)c24)C3)C[C@@H]1CC#N", "cell line": "NCI-H1437", "test": "cell growth or viability, ATP luminescence", "setting": "5 days", "endpoint": "GI50", "result": "2.22 µM"}
{"SMILES": "c1cncc(-c2nc3ccccc3[nH]2)c1", "cell line": "human Rhabdomyosarcoma cell", "test": "cell growth or viability, MTT", "setting": "48 h", "endpoint": "IC50", "result": "87.7 µM"}
{"SMILES": "COc1cc(/C=C/c2cc(/C=C/c3cccnc3)[nH]n2)ccc1O", "cell line": "CHO-K1", "test": "cell growth or viability, MTT", "setting": "72 h", "endpoint": "IC50", "result": "13.2 µM"}
{"SMILES": "C/C(=N\\O)c1ccc(-c2ccc(O)c(Cl)c2)c(Cl)c1O", "cell line": "NCI-H1299", "test": "cell growth or viability, MTT", "setting": "30 µM, 48 h", "endpoint": "viability", "result": "80%"}
{"SMILES": "COc1cc(/C=C/C(=O)/C=C(O)/C=C/c2cccc3cnccc23)ccc1O", "cell line": "CHO-K1", "test": "cell growth or viability, MTT", "setting": "72 h", "endpoint": "IC50", "result": "7.6 µM"}
{"SMILES": "N#C[Se]CCOc1ccccc1Oc1ccccc1", "cell line": "Vero", "test": "cell growth or viability", "setting": "72 h", "endpoint": "CC50", "result": "> 20 µM"}
{"SMILES": "Cc1cc(Nc2ccc(C(=O)N/N=C/c3cccc(Oc4ccccc4)c3)cc2)c2cccc(O)c2n1", "cell line": "SMMC-7721", "test": "cell growth or viability, MTT", "setting": "20 µM", "endpoint": "inhibition", "result": "37.6%"}
{"SMILES": "CCn1cc(-c2cccc(C(F)(F)F)c2)c2sc(C(=N)NC3CCS(=O)(=O)CC3)cc2c1=O", "cell line": "HL-60", "test": "cell growth or viability", "setting": "7 days", "endpoint": "EC50", "result": "0.433 µM"}
{"SMILES": "Cc1cc(Nc2ncc(Cl)c(Nc3ccccc3S(=O)(=O)C(C)C)n2)c(OC(C)C)cc1C1CCNCC1", "cell line": "NCI-H3122", "test": "cell growth or viability, MTT", "setting": "0.0032 µg/mL, 72 h", "endpoint": "inhibition", "result": "10.3%"}
{"SMILES": "Cc1cc(Nc2ccc(C(=O)N/N=C/c3nc4ccccc4[nH]3)cc2)c2cccc(O)c2n1", "cell line": "SMMC-7721", "test": "cell growth or viability, MTT", "setting": "20 µM", "endpoint": "inhibition", "result": "28.3%"}
{"SMILES": "Cc1cc2c(cc1N1C(=O)c3cccc4c(CCCO)ccc(c34)C1=O)n(C)c(=O)n2C (racemic)", "cell line": "CHL-1", "test": "cell growth or viability, resazurin", "endpoint": "GI50", "result": "7.4 µM"}
{"SMILES": "FC(F)(F)[Se]CCOc1cccc(Oc2ccccc2)c1", "cell line": "Vero", "test": "cell growth or viability", "setting": "72 h", "endpoint": "CC50", "result": "> 20 µM"}
{"SMILES": "C/C(=N\\O)c1ccc(-c2ccc(O)c(C)c2)c(Cl)c1O", "cell line": "NCI-H1299", "test": "cell growth or viability, MTT", "setting": "30 µM, 48 h", "endpoint": "viability", "result": "62%"}
{"SMILES": "Cc1ccc2nc(-c3c4ccccc4cc4ccccc34)[nH]c2c1", "cell line": "human Rhabdomyosarcoma cell", "test": "cell growth or viability, MTT", "setting": "48 h", "endpoint": "IC50", "result": "27 µM"}
{"SMILES": "C[C@@H](Oc1cc(-c2cnn(C3CCNCC3)c2)cnc1N)c1c(Cl)ccc(F)c1Cl", "cell line": "NCI-H3122", "test": "cell growth or viability, MTT", "setting": "0.008 µg/mL, 72 h", "endpoint": "inhibition", "result": "18.1%"}
{"SMILES": "C/C(=N\\O)c1ccc(-c2ccc(C#N)cc2)c(Cl)c1O", "cell line": "NCI-H1299", "test": "cell growth or viability, MTT", "setting": "30 µM, 48 h", "endpoint": "viability", "result": "75%"}
{"SMILES": "Cc1cc(Nc2ccc(C(=O)N/N=C/C3CCCCC3)cc2)c2cccc(O)c2n1", "cell line": "SMMC-7721", "test": "cell growth or viability, MTT", "setting": "20 µM", "endpoint": "inhibition", "result": "26.3%"}
{"SMILES": "COc1ccc(-c2nc3ccc(C)cc3[nH]2)cc1OC", "cell line": "human Rhabdomyosarcoma cell", "test": "cell growth or viability, MTT", "setting": "48 h", "endpoint": "IC50", "result": "> 100 µM"}
{"SMILES": "COc1cc(/C=C/C(=O)/C=C(O)/C=C/c2ccc[nH]2)ccc1O", "cell line": "CHO-K1", "test": "cell growth or viability, MTT", "setting": "72 h", "endpoint": "IC50", "result": "24.1 µM"}
{"SMILES": "Cc1ccc2nc(-c3cc(Br)ccc3O)[nH]c2c1", "cell line": "human Rhabdomyosarcoma cell", "test": "cell growth or viability, MTT", "setting": "48 h", "endpoint": "IC50", "result": "10.4 µM"}
{"SMILES": "Cc1cc(Nc2ccc(C(=O)N/N=C/c3ccnc(Cl)c3)cc2)c2cccc(O)c2n1", "cell line": "SMMC-7721", "test": "cell growth or viability, MTT", "setting": "20 µM", "endpoint": "inhibition", "result": "19.8%"}
{"SMILES": "N#CSCCOc1ccccc1Oc1ccccc1", "cell line": "Vero", "test": "cell growth or viability", "setting": "72 h", "endpoint": "CC50", "result": "> 20 µM"}
{"SMILES": "Clc1ccc(-c2nc3ccccc3[nH]2)cc1Cl", "cell line": "human Rhabdomyosarcoma cell", "test": "cell growth or viability, MTT", "setting": "48 h", "endpoint": "IC50", "result": "10.4 µM"}
{"SMILES": "C=CC(=O)N1CCC[C@@H](n2nc(-c3ccc(Oc4ccccc4)cc3)c3c(N)ncnc32)C1", "cell line": "BCWM1", "test": "cell growth or viability", "setting": "48 h", "endpoint": "GI50", "result": "0.57 µM"}
